The results in this text go back to ChEMBL document CHEMBL4184191, “Immunoproteasome inhibition and bioactivity of thiasyrbactins” (2018).

For test [1], the target named is T1, Proteasome component C5 (Homo sapiens) (UniProt P20618).
T1 sequence (whole entry): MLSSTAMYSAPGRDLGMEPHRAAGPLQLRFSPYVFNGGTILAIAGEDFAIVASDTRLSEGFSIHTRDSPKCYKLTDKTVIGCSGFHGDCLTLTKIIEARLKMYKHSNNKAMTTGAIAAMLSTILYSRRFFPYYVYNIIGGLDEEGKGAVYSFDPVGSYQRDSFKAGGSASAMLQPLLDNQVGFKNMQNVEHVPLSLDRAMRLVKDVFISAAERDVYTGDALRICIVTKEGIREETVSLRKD
Description: Inhibition of 20s constitutive proteasome caspase-like activity in human erythrocytes using […] as substrate pretreated for 2 hrs followed by substrate addition measured after 10 mins by luminescence assay. The format is cell-based. The gist of the method: (§1)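 Purified human 20S proteasome was used: constitutive enzyme from erythrocytes, immunoproteasome from PBMCs, each at 2.2 ng/µl. It was preincubated with inhibitor (0 to 10 µM) in 10 mM HEPES pH 7.3 for 2 h at 37 °C. An equal volume of luminogenic substrate was then added ([…], […], Suc-LLVY-Glo for β5), and luminescence was read 10 min later. Runs were in triplicate, and Ki-50 values were fitted and averaged.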

Test [2] addresses T2, Proteasome Macropain subunit MB1 (Homo sapiens) (UniProt P28074).
T2 sequence (whole entry): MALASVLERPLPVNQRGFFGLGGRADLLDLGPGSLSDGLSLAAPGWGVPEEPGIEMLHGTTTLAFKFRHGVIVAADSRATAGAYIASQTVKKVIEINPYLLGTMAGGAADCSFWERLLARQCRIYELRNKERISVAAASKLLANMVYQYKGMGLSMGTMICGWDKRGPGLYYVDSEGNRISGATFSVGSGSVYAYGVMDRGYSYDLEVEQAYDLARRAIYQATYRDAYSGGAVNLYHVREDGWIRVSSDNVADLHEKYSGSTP
Description: Inhibition of immunoproteasome chymotrypsin-like activity in human […] using Suc-LLVY-Glo as substrate pretreated for 2 hrs followed by substrate addition measured after 10 mins by luminescence assay. The format is cell-based. In a few lines: as §1

Test [3] concerns the target T1, Proteasome component C5 (Homo sapiens). The test is described as follows: Inhibition of immunoproteasome caspase-like activity in human […] using […] as substrate pretreated for 2 hrs followed by substrate addition measured after 10 mins by luminescence assay. The format is cell-based. In a few lines:
as §1

In test [4] the test system is SK-N-SH. Description: Cytotoxicity against human SK-N-SH cells assessed as reduction in cell viability at 0.1 to 1 uM after 24 hrs […]. The format is functional, cell-based.
The species named for test [5] is Homo sapiens. Description: Cytotoxicity against human MYCN2 cells assessed as reduction in cell viability at 0.1 to 1 uM after 24 hrs by […] assay. The format is functional, cell-based. The gist of the method: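 Human neuroblastoma cells were plated overnight in RPMI with 10% heat-inactivated FBS, penicillin (100 U/ml) and streptomycin (100 µg/ml), at 37 C and 5% CO₂. They were exposed to inhibitor at 0.01, 0.1 and 1 µM for 24 h. Viability was read with MTS reagent as absorbance at 490 nm. Two independent experiments were run, each in triplicate wells (n=6), and results are expressed relative to untreated control cells.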
A general note: Tetrazolium assays rely on reduction of a dye to a coloured formazan, in cell work by metabolically active cells.

The target of test [6] is Proteasome Macropain subunit (Homo sapiens) (UniProt P49721). Description: Inhibition of 20s constitutive proteasome trypsin-like activity in human erythrocytes using […] as substrate pretreated for 2 hrs followed by substrate addition measured after 10 mins by luminescence assay. In kind it is cell-based. In a few lines: as §1
Test [7] has the same target. The test is described as follows: Inhibition of immunoproteasome trypsin-like activity in human […] using […] as substrate pretreated for 2 hrs followed by substrate addition measured after 10 mins by luminescence assay. The format is cell-based. In a few lines:
as §1

The target of test [8] is T2, Proteasome Macropain subunit MB1 (Homo sapiens). The test is described as follows: Stimulation of immunoproteasome chymotrypsin-like activity in human […] at 1 uM using Suc-LLVY-Glo as substrate pretreated for 2 hrs followed by substrate addition measured after 10 mins by luminescence assay. The format is cell-based.
Test [9] deals with SK-N-SH. Description: Cytotoxicity against human SK-N-SH cells assessed as reduction in cell viability at 0.01 to 1 uM after 24 hrs […]. The format is functional.
Test [10] can be described thus: Cytotoxicity against human MYCN2 cells assessed as reduction in cell viability at 0.01 to 1 uM after 24 hrs […]. In kind it is functional.
For test [11], the target named is T2, Proteasome Macropain subunit MB1 (Homo sapiens). The test is described as follows: Inhibition of 20s constitutive proteasome chymotrypsin-like activity in human erythrocytes using Suc-LLVY-Glo as substrate pretreated for 2 hrs followed by substrate addition measured after 10 mins by luminescence assay. The format is cell-based. In a few lines:
as §1

The species entered for test [12] is Homo sapiens. The test is described as follows: Cytotoxicity against human SK-N-BE(2)C cells assessed as reduction in cell viability after 24 hrs […]. The format is functional, cell-based.
The subject of test [13] is SK-N-SH. The test is described as follows: Cytotoxicity against human SK-N-SH cells assessed as reduction in cell viability after 24 hrs […]. The format is functional, cell-based.
For test [14], the species on record is Homo sapiens. The test is described as follows: Cytotoxicity against human MYCN2 cells assessed as reduction in cell viability after 24 hrs […]. The format is functional, cell-based.

The source made the active and inactive calls. No cut-off for these calls is given here. Some results are limits rather than exact numbers.

Sequence of Proteasome Macropain subunit (Homo sapiens) (P49721 whole entry): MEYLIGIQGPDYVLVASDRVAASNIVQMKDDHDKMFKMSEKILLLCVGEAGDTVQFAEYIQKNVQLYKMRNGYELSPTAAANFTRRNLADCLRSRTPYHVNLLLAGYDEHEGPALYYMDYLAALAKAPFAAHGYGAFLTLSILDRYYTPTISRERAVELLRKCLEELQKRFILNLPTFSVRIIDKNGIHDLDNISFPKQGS

As for `CC(C)C[C@H](NC(=O)[C@H](Cc1ccccc1)NC(=O)c1cnccn1)B(O)O`, the Ki50 in test [1] is 0.02 µM; in [2], 0.01 µM; in test [3] it was 0.03 µM. Besides, the outcome in the test on SK-N-SH [4] and in the test filed under Homo sapiens [5] was Active.

Turning to `CC(C)Cc1ccc([C@H](C)C(=O)N[C@H](C(=O)N[C@H]2CSCCNC(=O)/C=C/[C@H](C)NC2=O)C(C)C)cc1`, the Ki50 in test [1] is greater than 10 µM; in test [6], 1.07 µM; in test [2] it was greater than 10 µM; in [3], greater than 10 µM; in [7] it was 0.74 µM. Further, in test [8], the outcome was Active.

As to `CC(C)[C@H](NC(=O)c1cnccn1)C(=O)N[C@H]1CSCCNC(=O)/C=C/[C@H](C)NC1=O`, the Ki50 was greater than 10 µM in test [1]; 0.92 µM in [6]; greater than 10 µM in test [2]; greater than 10 µM in [3]; 0.75 µM in [7]. Besides, the result in test [8] was Active.

Consider `CCCCCCCCCCCCNC(=O)N[C@H](C(=O)N[C@H]1CSCCNC(=O)/C=C/[C@H](C)NC1=O)C(C)C`, for which the Ki50 was greater than 10 µM in [1]; 1.76 µM in test [6]; greater than 10 µM in test [2]; greater than 10 µM in test [3]; 1.39 µM in test [7]. Also, the Activity (in the test with SK-N-SH [9]; in test [10]) was 30 - 50% in each case.

Take `CCCCCCCCCCCCNC(=O)N[C@H](C(=O)N[C@H]1C[S+]([O-])CCNC(=O)/C=C/[C@H](C)NC1=O)C(C)C` (some centres undefined): the inhibition result in test [11], in [1], in [6], in test [2], in test [3] and in [7] was “inactive” each time. The outcome in the test filed under Homo sapiens [12], in the test on SK-N-SH [13] and in the test listed under Homo sapiens [14] was inactive.

Consider `C[C@H]1/C=C/C(=O)NCCSC[C@H](NC(=O)c2cnccn2)C(=O)N1`, for which the inhibition result in test [11], in [1], in test [6], in test [2], in [3] and in [7] was “inactive” each time. Moreover, the outcome in the test listed under Homo sapiens [12], in the test on SK-N-SH [13] and in the test listed under Homo sapiens [14] was inactive.

As for `COc1ccc(C[C@H](NC(=O)[C@H](C)NC(=O)CN2CCOCC2)C(=O)N[C@@H](Cc2ccccc2)C(=O)[C@]2(C)CO2)cc1`, the Ki50 in test [1] is 2.07 µM; in test [2] it was 0.11 µM; in test [3] it was 1.32 µM.

`C[C@H]1/C=C/C(=O)NCC[S+]([O-])C[C@H](NC(=O)c2cnccn2)C(=O)N1` (some centres undefined): the inhibition entry in test [11], in [1], in test [6], in test [2], in test [3] and in test [7] was “inactive” throughout. Also, the outcome in the test listed under Homo sapiens [12], in the test with SK-N-SH [13] and in the test filed under Homo sapiens [14] was inactive.
